# Calls of active or inactive are those of the source. The calls are words filed in the database; no cut-off is given here.
# Columns and labels:
# Cathepsin S = Cathepsin S (Homo sapiens, UniProt P25774); assay: Inhibition of recombinant cathepsin S (unknown origin) using ZVVR-AMC fluorogenic substrate
# [1] = Cytotoxicity against human MCF10A cells assessed as cell death at 150 uM incubated for 96 hrs by MTT assay; format: functional; conditions: MCF-10A
# Caspase-3 = target: T1, Caspase-3 (Homo sapiens, UniProt P42574); assay: Inhibition of recombinant caspase 3 (unknown origin) using DEVD-AFC fluorogenic substrate
# T1 sequence (P42574 whole entry): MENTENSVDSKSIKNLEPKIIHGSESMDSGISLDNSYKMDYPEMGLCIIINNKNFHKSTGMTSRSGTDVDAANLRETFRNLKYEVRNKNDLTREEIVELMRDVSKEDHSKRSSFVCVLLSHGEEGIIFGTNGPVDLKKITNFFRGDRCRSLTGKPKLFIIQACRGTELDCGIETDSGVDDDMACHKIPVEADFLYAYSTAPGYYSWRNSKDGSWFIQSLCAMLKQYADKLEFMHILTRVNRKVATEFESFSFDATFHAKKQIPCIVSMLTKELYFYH
# [2] = target: T2, Ubiquitin carboxyl-terminal hydrolase 17 (Homo sapiens, UniProt Q6R6M4); assay: Inhibition of USP17 in human HEK293T cells using fluorogenic substrate ub-rhodamine110 preincubated for 30 mins followed by substrate addition measured every 4 mins for 1 hr by microplate reader analysis; format: cell-based, HEK-293T
# T2 sequence (Q6R6M4 whole entry): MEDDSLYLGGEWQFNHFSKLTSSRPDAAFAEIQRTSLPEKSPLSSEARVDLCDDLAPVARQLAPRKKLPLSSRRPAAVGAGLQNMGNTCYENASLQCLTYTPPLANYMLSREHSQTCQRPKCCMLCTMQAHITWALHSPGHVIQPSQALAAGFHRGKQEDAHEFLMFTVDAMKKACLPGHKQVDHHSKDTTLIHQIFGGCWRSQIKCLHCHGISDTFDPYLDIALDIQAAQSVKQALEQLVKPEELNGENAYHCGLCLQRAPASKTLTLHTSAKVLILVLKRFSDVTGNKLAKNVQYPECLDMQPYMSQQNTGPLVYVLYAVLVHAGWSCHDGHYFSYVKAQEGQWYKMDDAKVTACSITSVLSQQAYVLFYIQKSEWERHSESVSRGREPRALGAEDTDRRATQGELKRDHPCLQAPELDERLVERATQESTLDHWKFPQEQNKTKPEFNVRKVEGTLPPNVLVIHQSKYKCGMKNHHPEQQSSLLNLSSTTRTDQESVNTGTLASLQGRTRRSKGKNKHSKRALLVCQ
# Caspase-8 = Caspase-8 (Homo sapiens, UniProt Q14790); assay: Inhibition of recombinant caspase 8 (unknown origin) using IETD-AFC fluorogenic substrate
# Cathepsin B = Cathepsin B (Homo sapiens, UniProt P07858); assay: Inhibition of recombinant cathepsin B (unknown origin) using Z-Leu-Arg-AMC fluorogenic substrate
# Legumain = target: T3, Legumain (Homo sapiens, UniProt Q99538); assay: Inhibition of recombinant human legumain using Z-Ala-Ala-Asn-MCA substrate measured every 2 mins for 60 mins by microplate reader analysis
# T3 sequence (Q99538 whole entry): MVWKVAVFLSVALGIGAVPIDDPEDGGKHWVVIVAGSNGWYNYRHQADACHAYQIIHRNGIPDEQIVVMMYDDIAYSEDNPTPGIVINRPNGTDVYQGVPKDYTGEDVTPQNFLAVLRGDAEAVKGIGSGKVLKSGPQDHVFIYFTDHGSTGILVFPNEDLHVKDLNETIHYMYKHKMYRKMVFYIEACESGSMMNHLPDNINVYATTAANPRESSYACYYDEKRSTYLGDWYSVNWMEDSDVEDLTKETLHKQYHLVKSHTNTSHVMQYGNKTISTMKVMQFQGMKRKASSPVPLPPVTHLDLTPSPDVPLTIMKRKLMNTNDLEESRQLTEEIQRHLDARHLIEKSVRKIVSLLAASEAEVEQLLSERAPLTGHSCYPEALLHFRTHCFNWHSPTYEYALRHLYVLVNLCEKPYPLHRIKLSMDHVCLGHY
# Legumain (Homo sapiens) [3] = target: T4, Legumain (Homo sapiens) (UniProt Q99538); assay: Inhibition of legumain in human MCF7 cells using Z-Ala-Ala-Asn-MCA substrate at 30 uM incubated for 24 hrs by microplate reader analysis; format: cell-based
# T4 sequence (whole entry): T3 sequence (Q99538 whole entry)
# In short: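 MCF7 cells incubated with compound at 37 °C for 24 h. Media then removed, cells washed with assay buffer and lysed. Intracellular legumain activity read in the lysate with fluorogenic substrate. Run in triplicate.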
# MCF7 [4] = assay: Cytotoxicity against human MCF7 cells assessed as cell death at 30 uM incubated for 96 hrs by MTT assay; format: functional; conditions: MCF7, 96 h
# In short: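 MCF7 breast cancer cells were exposed to compound for 96 h, with DMSO vehicle as the control. Viability was read by MTT assay, n = 6.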
# T47D = assay: Cytotoxicity against human T47D cells assessed as cell viability at 30 uM incubated for 96 hrs by MTT assay; format: functional; conditions: read-out: Activity
# In short: (§1)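 MTT viability read-out after 96 h exposure. Compared with DMSO vehicle control. n = 6.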
# [5] = Cytotoxicity against human PC3 cells assessed as cell viability at 30 uM incubated for 96 hrs by MTT assay; format: functional; conditions: PC-3, 96 h, read-out: Activity; in short: as §1
# Legumain (Homo sapiens) [6] = target: T4, Legumain (Homo sapiens); assay: Inhibition of legumain in human MCF7 cells using Z-Ala-Ala-Asn-MCA substrate at 30 uM incubated for 48 hrs by microplate reader analysis; format: cell-based
# [7] = Antimetastatic activity in human PC3 cells assessed as inhibition of colony formation efficiency at 2.5 uM after 2 weeks by soft agar anchorage-independent growth assay; format: functional; conditions: PC-3, 336 h
# In short: (§2)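 Soft agar anchorage-independent colony formation in MCF7 and PC3 cells over 2 weeks. Compound and media refreshed every 4 days. Colonies quantified relative to DMSO vehicle-treated cells. n = 5.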
# MCF7 [8] = assay: Antimetastatic activity in human MCF7 cells assessed as inhibition of colony formation efficiency at 5 uM after 2 weeks by soft agar anchorage-independent growth assay; format: functional; conditions: MCF7, 336 h; in short: as §2
# [9] = Cytotoxicity against human DU145 cells assessed as cell viability at 30 uM incubated for 96 hrs by MTT assay; format: functional; conditions: DU-145, 96 h, read-out: Activity; in short: as §1
# Chain of Cathepsin S (P25774 whole entry): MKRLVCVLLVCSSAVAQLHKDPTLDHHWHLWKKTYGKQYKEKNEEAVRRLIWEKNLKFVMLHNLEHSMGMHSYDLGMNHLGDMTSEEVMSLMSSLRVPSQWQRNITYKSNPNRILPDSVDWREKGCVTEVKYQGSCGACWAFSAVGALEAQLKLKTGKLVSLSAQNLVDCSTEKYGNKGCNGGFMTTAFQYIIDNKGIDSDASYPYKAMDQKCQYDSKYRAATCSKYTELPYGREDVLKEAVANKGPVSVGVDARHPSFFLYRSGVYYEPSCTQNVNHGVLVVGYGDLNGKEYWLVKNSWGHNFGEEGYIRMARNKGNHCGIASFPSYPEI
# Chain of Caspase-8 (Q14790 217-374 limits assumed): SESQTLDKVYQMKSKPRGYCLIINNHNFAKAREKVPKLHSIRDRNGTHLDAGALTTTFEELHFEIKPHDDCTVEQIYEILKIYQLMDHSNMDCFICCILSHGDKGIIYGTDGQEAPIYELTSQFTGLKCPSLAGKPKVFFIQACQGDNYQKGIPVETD
# Chain of Caspase-8 (Q14790 385-479 limits assumed): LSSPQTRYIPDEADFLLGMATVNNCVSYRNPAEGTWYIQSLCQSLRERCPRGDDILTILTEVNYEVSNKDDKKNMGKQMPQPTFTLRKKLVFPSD
Structure (SMILES),IC50 (Legumain),inhibition (Legumain (Homo sapiens) [3]),other results
N#C[C@H](CC(N)=O)NC(=O)[C@@H]1CCCN1S(=O)(=O)c1ccc(-c2ccccc2)cc1,12 nM,47%,IC50 (Cathepsin S): > 50000 nM; mortality at 150 µM [1]: 0%; IC50 (Caspase-3): > 50000 nM; IC50 [2]: > 50000 nM; IC50 (Caspase-8): > 50000 nM; IC50 (Cathepsin B): > 50000 nM; mortality at 30 µM (MCF7 [4]): 45%
N#C[C@H](CC(N)=O)NC(=O)[C@@H]1CCCN1S(=O)(=O)c1ccc(Cl)cc1Cl,593 nM,0%,
COc1ccc(-c2ccc(S(=O)(=O)N3CCC[C@H]3C(=O)N[C@H](C#N)CC(N)=O)cc2)cc1,6 nM,90%,IC50 (Cathepsin S): > 50000 nM; mortality at 150 µM [1]: 0%; IC50 (Caspase-3): > 50000 nM; IC50 [2]: > 50000 nM; IC50 (Caspase-8): > 50000 nM; IC50 (Cathepsin B): > 50000 nM; mortality at 30 µM (MCF7 [4]): 58%
N#C[C@H](CC(N)=O)NC(=O)[C@@H]1CCCN1S(=O)(=O)c1ccc(F)cc1,269 nM,0%,
N#C[C@H](CC(N)=O)NC(=O)[C@@H]1CCCN1S(=O)(=O)c1ccc(Cl)cc1,73 nM,0%,
COc1ccc(S(=O)(=O)N2CCC[C@H]2C(=O)N[C@H](C#N)CC(N)=O)cc1,> 10000 nM,,
N#C[C@H](CC(N)=O)NC(=O)[C@@H]1CCCN1S(=O)(=O)c1ccc(-c2ccccc2Cl)cc1,35 nM,29%,
CC(C)(C)c1ccc(-c2ccc(S(=O)(=O)N3CCC[C@H]3C(=O)N[C@H](C#N)CC(N)=O)cc2)cc1,71 nM,90%,IC50 (Cathepsin S): > 50000 nM; viability at 30 µM (T47D): > 50%; mortality at 150 µM [1]: 0%; viability at 30 µM [5]: > 50%; IC50 (Caspase-3): > 50000 nM; IC50 [2]: > 50000 nM; IC50 (Caspase-8): > 50000 nM; inhibition (Legumain (Homo sapiens) [6]): Active; IC50 (Cathepsin B): > 50000 nM; inhibition at 2.5 µM [7]: 50%; inhibition at 5 µM (MCF7 [8]): 50%; mortality at 30 µM (MCF7 [4]): 81%; viability at 30 µM [9]: > 50%
N#C[C@H](CC(N)=O)NC(=O)[C@@H]1CCCN1S(=O)(=O)c1ccc(Br)cc1,282 nM,0%,
N#C[C@H](CC(N)=O)NC(=O)[C@@H]1CCCN1S(=O)(=O)c1ccc(C(F)(F)F)cc1,332 nM,0%,
N#C[C@H](CC(N)=O)NC(=O)[C@@H]1CCCN1S(=O)(=O)c1ccc(-c2ccc3c(c2)OCO3)cc1,49 nM,49%,

# The next lines start with results.
IC50 (Legumain),inhibition (Legumain (Homo sapiens) [3]),Structure (SMILES),other results
969 nM,49%,CC(C)Oc1ccc(-c2ccc(S(=O)(=O)N3CCC[C@H]3C(=O)N[C@H](C#N)CC(N)=O)cc2)cc1,
71 nM,42%,CCc1ccc(-c2ccc(S(=O)(=O)N3CCC[C@H]3C(=O)N[C@H](C#N)CC(N)=O)cc2)cc1,
45 nM,64%,N#C[C@H](CC(N)=O)NC(=O)[C@@H]1CCCN1S(=O)(=O)c1ccc(-c2ccc(Cl)cc2)cc1,
33 nM,40%,N#C[C@H](CC(N)=O)NC(=O)[C@@H]1CCCN1S(=O)(=O)c1ccc(-c2ccc(F)cc2)cc1,
5 nM,75%,CC(C)c1ccc(-c2ccc(S(=O)(=O)N3CCC[C@H]3C(=O)N[C@H](C#N)CC(N)=O)cc2)cc1,
47 nM,42%,N#C[C@H](CC(N)=O)NC(=O)[C@@H]1CCCN1S(=O)(=O)c1ccc(-c2cccc(F)c2)cc1,
73 nM,90%,CCOc1ccc(-c2ccc(S(=O)(=O)N3CCC[C@H]3C(=O)N[C@H](C#N)CC(N)=O)cc2)cc1,
32 nM,0%,Cc1ccc(-c2ccc(S(=O)(=O)N3CCC[C@H]3C(=O)N[C@H](C#N)CC(N)=O)cc2)cc1,
121 nM,52%,N#C[C@H](CC(N)=O)NC(=O)[C@@H]1CCCN1S(=O)(=O)c1ccc(-c2ccc(C(F)(F)F)cc2)cc1,
33 nM,0%,N#Cc1ccc(-c2ccc(S(=O)(=O)N3CCC[C@H]3C(=O)N[C@H](C#N)CC(N)=O)cc2)cc1,

# Reference: ChEMBL document CHEMBL3739391, “Development of a potent and selective cell penetrant Legumain inhibitor” (Bioorg Med Chem Lett, 2015)
